Key:
[1] = biological target: Histone deacetylase (HDAC1 and HDAC2) (Homo sapiens, UniProt Q13547+Q92769); experiment: Inhibition of HDAC1/2 in human HeLa cells nuclear extracts using acetylated histone peptide as substrate after 30 mins by Color de Lys assay; assay type: cell-based
[2] = system: MDA-MB-231; experiment: Induction of apoptosis in human MDA-MB-231 cells assessed as early apoptotic cells at 4 uM after 24 hrs using Annexin V-FITC and propidium iodide staining by flow cytometry (reference value: 2.60%); assay type: functional
How it was run: (§1)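 MDA-MB-231 cells (1.2 × 10⁵) exposed to compound for 24 h, then harvested and washed in PBS. Cells resuspended in Annexin V-FITC binding buffer, stained with Annexin V-FITC plus propidium iodide for 10 min at room temperature, held on ice and analysed by flow cytometry.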

[3] = system: MDA-MB-231; experiment: Induction of apoptosis in human MDA-MB-231 cells assessed as late apoptotic cells at 4 uM after 24 hrs using Annexin V-FITC and propidium iodide staining by flow cytometry (reference value: 4.04%); assay type: functional; how it was run: as §1
[4] = system: MDA-MB-231; experiment: Induction of apoptosis in human MDA-MB-231 cells assessed as early apoptotic cells at 1 uM after 24 hrs using Annexin V-FITC and propidium iodide staining by flow cytometry (reference value: 2.60%); assay type: functional; how it was run: as §1
[5] = system: MDA-MB-231; experiment: Induction of apoptosis in human MDA-MB-231 cells assessed as total apoptotic cells at 1 uM after 24 hrs using Annexin V-FITC and propidium iodide staining by flow cytometry; assay type: functional; how it was run: as §1
[6] = system: MDA-MB-231; experiment: Induction of apoptosis in human MDA-MB-231 cells assessed as late apoptotic cells at 1 uM after 24 hrs using Annexin V-FITC and propidium iodide staining by flow cytometry (reference value: 4.04%); assay type: functional; how it was run: as §1
[7] = Antiproliferative activity against human KG1 cells after 48 hrs by MTT assay; assay type: functional, cell-based; settings: KG-1, 48 h
[8] = system: PC-3; experiment: Antiproliferative activity against human PC3 cells after 48 hrs by MTT assay; assay type: functional, cell-based; settings: PC-3, 48 h
[9] = system: MDA-MB-231; experiment: Antiproliferative activity against human MDA-MB-231 cells after 48 hrs by MTT assay; assay type: functional, cell-based; settings: MDA-MB-231, 48 h

Row | Structure (SMILES) | IC50 [1] [µM] | further results
1 | O=C(CCN1C(=O)c2ccccc2S1(=O)=O)Nc1cccc(C(=O)NO)c1 | > 5 | –
2 | O=C(CCCN1C(=O)c2ccccc2S1(=O)=O)Nc1cccc(C(=O)NO)c1 | > 5 | –
3 | O=C(CCCCN1C(=O)c2ccccc2S1(=O)=O)Nc1cccc(C(=O)NO)c1 | > 5 | –
4 | O=C(CCCCCN1C(=O)c2ccccc2S1(=O)=O)Nc1cccc(C(=O)NO)c1 | > 5 | –
5 | O=C(CCCCCN1C(=O)c2ccc([N+](=O)[O-])cc2S1(=O)=O)Nc1cccc(C(=O)NO)c1 | > 5 | –
6 | O=C(CCN1C(=O)c2ccccc2S1(=O)=O)Nc1ccc(C(=O)NO)cc1 | 0.3 | –
7 | O=C(CCN1C(=O)c2ccc([N+](=O)[O-])cc2S1(=O)=O)Nc1ccc(C(=O)NO)cc1 | 2.02 | –
8 | O=C(CCN1C(=O)c2ccc(I)cc2S1(=O)=O)Nc1ccc(C(=O)NO)cc1 | 0.523 | –
9 | O=C(CCN1C(=O)c2ccc(-c3ccccc3)cc2S1(=O)=O)Nc1ccc(C(=O)NO)cc1 | 1.7 | Activity [2]: 13.48%; Activity [3]: 9.86%; Activity [4]: 9.27%; Activity [5]: 16.76%; Activity [6]: 7.49%; IC50 [7]: 5.23 µM; IC50 [8]: 8.79 µM; IC50 [9]: 3.45 µM
10 | O=C(CCCN1C(=O)c2ccccc2S1(=O)=O)Nc1ccc(C(=O)NO)cc1 | 0.233 | Activity [2]: 4.7%; Activity [3]: 5.35%; Activity [4]: 3.44%; Activity [5]: 7.5%; Activity [6]: 4.06%; IC50 [8]: > 25 µM; IC50 [9]: 8.71 µM
11 | O=C(CCCN1C(=O)c2ccc([N+](=O)[O-])cc2S1(=O)=O)Nc1ccc(C(=O)NO)cc1 | 1.66 | –
12 | O=C(CCCN1C(=O)c2ccc(I)cc2S1(=O)=O)Nc1ccc(C(=O)NO)cc1 | 0.419 | –
13 | O=C(CCCN1C(=O)c2ccc(-c3ccccc3)cc2S1(=O)=O)Nc1ccc(C(=O)NO)cc1 | 1.51 | IC50 [7]: 11.6 µM; IC50 [8]: > 25 µM; IC50 [9]: 9.9 µM
14 | O=C(CCCCN1C(=O)c2ccc(I)cc2S1(=O)=O)Nc1ccc(C(=O)NO)cc1 | 0.305 | –
15 | O=C(CCCCN1C(=O)c2ccc(-c3ccccc3)cc2S1(=O)=O)Nc1ccc(C(=O)NO)cc1 | > 5 | –
16 | O=C(CCN1C(=O)c2ccccc2S1(=O)=O)NCc1ccc(C(=O)NO)cc1 | 2.79 | –
17 | O=C(CCCCN1C(=O)c2ccccc2S1(=O)=O)NCc1ccc(C(=O)NO)cc1 | 3.4 | –
18 | O=C(CCCCCN1C(=O)c2ccccc2S1(=O)=O)NCc1ccc(C(=O)NO)cc1 | 2.65 | –
19 | O=C(NO)c1ccc(CN2C(=O)c3ccccc3S2(=O)=O)cc1 | 1.398 | –
20 | O=C(NO)c1ccc(CN2C(=O)c3ccc([N+](=O)[O-])cc3S2(=O)=O)cc1 | > 5 | –
21 | O=C(NO)c1ccc(CN2C(=O)c3ccc(I)cc3S2(=O)=O)cc1 | 1.335 | –
22 | O=C(NO)c1ccc(CN2C(=O)c3ccc(-c4ccccc4)cc3S2(=O)=O)cc1 | 0.386 | –
23 | O=C(NO)c1ccc(CN2C(=O)c3ccc(NC(=O)c4ccccc4)cc3S2(=O)=O)cc1 | 0.38 | –
24 | O=C(NO)c1ccc(CN2C(=O)c3ccc(NC(=O)c4ccc(-c5ccccc5)cc4)cc3S2(=O)=O)cc1 | > 5 | –
25 | COc1cc(C(=O)Nc2ccc3c(c2)S(=O)(=O)N(Cc2ccc(C(=O)NO)cc2)C3=O)cc(OC)c1OC | 1.71 | –
26 | O=C(NO)c1ccc(CN2C(=O)c3ccc(NC(=O)c4ccc(C(F)(F)F)cc4)cc3S2(=O)=O)cc1 | 1.413 | –
27 | O=C(NO)c1ccc(CN2C(=O)c3ccc(NC(=O)c4ccc(F)cc4)cc3S2(=O)=O)cc1 | 0.646 | –
28 | O=C(Cc1ccccc1)Nc1ccc2c(c1)S(=O)(=O)N(Cc1ccc(C(=O)NO)cc1)C2=O | 0.53 | –
29 | Cc1ccc(/C=C/C(=O)Nc2ccc3c(c2)S(=O)(=O)N(Cc2ccc(C(=O)NO)cc2)C3=O)cc1 | 1.297 | –
30 | O=C(CCCCCCC(=O)Nc1ccccc1)NO [VORINOSTAT] | – | Activity [2]: 7.1%; Activity [3]: 7.66%; Activity [4]: 8%; Activity [5]: 11.32%; Activity [6]: 3.32%

Source: ChEMBL document CHEMBL3603743, “Design, synthesis and biological evaluation of saccharin-based N-hydroxybenzamides as histone deacetylases (HDACs) inhibitors” (Bioorg Med Chem, 2015)
